Inhibition data for 50 molecules are collected here from PubChem BioAssay.

Assay [1] relates to transactivating tegument protein VP16 (Human herpesvirus 1). As to the kind of experiment: VP16 transactivation reporter inhibitors, counter-screen for SRC2 inhibitor project, cell-based, luminescence, single concentration (AID 652007; in the data active = inhibition above about 36%). Particulars: cell-based VP16 transactivation luciferase reporter, at 8.9 µM, stronger effect = higher value. On the technique in general: Counterscreens check selectivity or assay interference.

Assay [2] has as its target Nuclear receptor coactivator 2 (Homo sapiens) (UniProt Q15596). Description: SRC2 coactivator transcriptional activity inhibitors, confirmation, cell-based, luminescence, HEK293, triplicate (AID 652008;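 active = mean inhibition above 46.5%, the solvent-only control mean plus 3 SD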;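 also: 0% = DMSO-treated cells and 100% = Gossypol at 36 µM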). Particulars: HEK293 GAL4-SRC2 luciferase reporter, at 8.9 µM, stronger effect = higher value. In general terms: Reporter assays use an easily measured gene product as a stand-in for the process of interest.

A short description of assay [3]: Gal4-VP16 luciferase reporter inhibitors, counter-screen for COUP-TFII antagonist project, cell-based, luminescence, HEK293 (AID 687007; in the data active = inhibition above about 13%). Particulars: at 8.5 µM, stronger effect = higher value.
Assay [4] deals with COUP transcription factor 2 (Homo sapiens) (UniProt P24468). As to the kind of experiment: NR2F2 transcriptional activity inhibitors, confirmation, cell-based, luciferase reporter, HEK293, triplicate (AID 687008;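 active = mean inhibition over three repeats above a set limit taken from the earlier primary screen, cut at about 38% in these data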;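 also: 100% = cells given the luciferase reporter alone without the COUP-TF2 vector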). Particulars: HEK293 NGFI-A luciferase reporter, luminescence; at 8.5 µM; stronger effect = higher value.
COUP transcription factor 2 (Homo sapiens), sequence (P24468 whole entry, looked up): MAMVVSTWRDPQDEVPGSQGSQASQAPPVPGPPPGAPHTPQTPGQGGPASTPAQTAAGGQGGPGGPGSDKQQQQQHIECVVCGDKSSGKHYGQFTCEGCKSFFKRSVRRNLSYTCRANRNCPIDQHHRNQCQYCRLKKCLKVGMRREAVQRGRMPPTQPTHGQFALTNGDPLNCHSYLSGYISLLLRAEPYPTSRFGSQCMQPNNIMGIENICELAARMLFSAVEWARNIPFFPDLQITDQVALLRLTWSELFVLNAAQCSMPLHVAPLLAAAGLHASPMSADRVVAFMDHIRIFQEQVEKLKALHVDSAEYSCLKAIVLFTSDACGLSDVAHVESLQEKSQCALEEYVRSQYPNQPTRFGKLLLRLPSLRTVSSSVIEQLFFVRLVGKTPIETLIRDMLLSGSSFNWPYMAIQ
Assay [5] is described as follows: compounds interfering with TAMRA-BSA probe, counter-screen for TCR-CD3 interaction inhibitor project, biochemical, fluorescence, TAMRA-labeled BSA (AID 652035).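 Also: 0% = buffer low control and 100% = reference high control.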 Particulars: TAMRA-labeled BSA probe fluorescence counterscreen; at 9.4 µM; stronger effect = higher value.
Assay [6] has as its system T-cell receptor (TCR)-CD3 interaction, human. As to the kind of experiment: TCR-CD3 interaction inhibitors, retest, confirmation, biochemical, fluorescence, TAMRA-labeled TCR probe (AID 652036; in the data active = inhibition above about 19%). Conditions: TAMRA-labeled TCR probe fluorescence binding assay; at 9.4 µM; stronger effect = higher value.
In assay [7] the target is Galanin receptor type 2 (Homo sapiens) (UniProt O43603). Description: GALR2 antagonists, retest of hits, confirmation, cell-based (AID 866; in the data active = inhibition above about 27%;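 also: cells stimulated with galanin at about its EC80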). Conditions: GALR2-expressing cells, antagonist mode, at 4 µM, stronger effect = higher value.
Galanin receptor type 2 (Homo sapiens), sequence (O43603 whole entry, looked up): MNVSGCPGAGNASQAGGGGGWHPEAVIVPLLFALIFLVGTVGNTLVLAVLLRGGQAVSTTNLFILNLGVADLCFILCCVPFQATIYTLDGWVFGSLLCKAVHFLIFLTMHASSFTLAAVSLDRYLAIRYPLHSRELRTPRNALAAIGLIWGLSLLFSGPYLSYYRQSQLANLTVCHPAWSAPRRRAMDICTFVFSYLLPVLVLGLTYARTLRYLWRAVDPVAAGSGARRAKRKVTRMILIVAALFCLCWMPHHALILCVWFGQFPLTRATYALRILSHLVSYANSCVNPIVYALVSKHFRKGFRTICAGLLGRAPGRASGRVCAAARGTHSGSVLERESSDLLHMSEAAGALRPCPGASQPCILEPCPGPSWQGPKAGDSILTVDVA
Assay [8] in a line: inhibitors of NFAT-driven beta-lactamase reporter, confirmation, counter-screen for GALR2 antagonist project, CHO NFAT-bla cells, FRET readout (AID 867;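 active = inhibition above the mean inhibition across tested compounds plus 3 SD, cut at about 27% in these data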;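 also: 0% = 500 nM thapsigargin stimulated wells and 100% = unstimulated BSA only wells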). Conditions: thapsigargin-stimulated, at 4.2 µM, stronger effect = higher value.
Assay [9] concerns the target (Lyso)-N-acylphosphatidylethanolamine lipase (Mus musculus) (UniProt Q8VD66). As to the kind of experiment: ABHD4 inhibitors, retest, confirmation, biochemical, fluorescence polarization, mouse (AID 720658;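 active = mean inhibition across replicates above the hit cutoff set in the primary screen, cut at about 30% in these data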;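 also: 0% = wild-type ABHD4 with DMSO and 100% = catalytically dead S159A mutant with DMSO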). Conditions: purified mABHD4, FP-Rh probe fluorescence polarization; at 8.92 µM; stronger effect = higher value. The gist of the method: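 Also added: Rhodamine-tagged fluorophosphonate probe FP-Rh / Assay system: mouse wild-type ABHD4 enzyme / Evaluation: % inhibition relative to DMSO and S159A mutant controls / Medium: HEPES pH 7.0 buffer with NaCl and Pluronic F-127 / Detection: fluorescence polarization at 525 nm excitation, 598 nm emission / Timing: 45 min compound-enzyme pre-incubation, then 60 min probe incubation, 25 °C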
In general terms: Polarisation of emitted light reports the rotation of a fluorescent probe.

The list shows a part of the results. Calls of active or inactive are those of the source. Rule as the data show it, unless noted: active = inhibition above about 23%; inactive = the rest.

The term inhibition denotes the change of the read-out against control, counted positive when it falls.

Nuclear receptor coactivator 2 (Homo sapiens), sequence (Q15596 whole entry, looked up, the tested form may be a part): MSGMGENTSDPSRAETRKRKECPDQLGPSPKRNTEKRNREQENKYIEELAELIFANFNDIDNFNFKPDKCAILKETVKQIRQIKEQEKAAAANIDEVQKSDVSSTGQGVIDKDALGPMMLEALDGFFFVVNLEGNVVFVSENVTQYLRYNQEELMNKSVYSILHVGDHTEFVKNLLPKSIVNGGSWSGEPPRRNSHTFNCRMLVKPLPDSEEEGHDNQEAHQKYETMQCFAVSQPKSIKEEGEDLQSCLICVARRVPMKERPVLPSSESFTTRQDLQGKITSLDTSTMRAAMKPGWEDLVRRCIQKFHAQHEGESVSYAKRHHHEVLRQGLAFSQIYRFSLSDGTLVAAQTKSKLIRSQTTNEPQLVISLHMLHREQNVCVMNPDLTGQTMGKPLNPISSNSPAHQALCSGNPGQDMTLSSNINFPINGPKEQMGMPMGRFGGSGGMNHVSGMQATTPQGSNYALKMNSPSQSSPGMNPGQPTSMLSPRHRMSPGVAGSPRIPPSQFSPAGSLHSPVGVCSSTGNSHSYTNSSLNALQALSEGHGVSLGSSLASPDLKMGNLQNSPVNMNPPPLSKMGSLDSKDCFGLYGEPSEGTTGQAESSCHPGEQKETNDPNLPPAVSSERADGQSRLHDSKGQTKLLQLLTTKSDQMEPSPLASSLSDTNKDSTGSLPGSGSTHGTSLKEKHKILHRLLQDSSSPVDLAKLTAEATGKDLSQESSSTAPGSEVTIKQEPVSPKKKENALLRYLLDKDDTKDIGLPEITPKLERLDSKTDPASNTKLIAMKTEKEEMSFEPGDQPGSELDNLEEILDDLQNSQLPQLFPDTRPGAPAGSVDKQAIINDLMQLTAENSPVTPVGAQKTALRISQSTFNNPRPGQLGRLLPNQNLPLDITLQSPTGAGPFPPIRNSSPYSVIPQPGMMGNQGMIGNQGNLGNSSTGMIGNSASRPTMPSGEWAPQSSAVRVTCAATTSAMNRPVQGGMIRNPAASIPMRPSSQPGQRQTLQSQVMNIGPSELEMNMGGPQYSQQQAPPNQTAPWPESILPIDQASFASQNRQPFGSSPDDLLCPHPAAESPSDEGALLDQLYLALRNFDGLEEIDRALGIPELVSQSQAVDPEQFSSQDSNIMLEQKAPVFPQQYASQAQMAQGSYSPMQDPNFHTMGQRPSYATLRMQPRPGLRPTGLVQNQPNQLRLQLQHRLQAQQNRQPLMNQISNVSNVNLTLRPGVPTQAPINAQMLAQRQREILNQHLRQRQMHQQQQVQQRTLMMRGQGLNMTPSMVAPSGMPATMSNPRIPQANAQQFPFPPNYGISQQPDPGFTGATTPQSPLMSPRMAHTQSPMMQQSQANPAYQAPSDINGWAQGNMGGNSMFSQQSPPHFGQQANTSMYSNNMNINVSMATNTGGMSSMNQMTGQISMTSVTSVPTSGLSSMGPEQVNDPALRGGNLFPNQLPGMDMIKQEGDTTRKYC
(Lyso)-N-acylphosphatidylethanolamine lipase (Mus musculus), sequence (Q8VD66 whole entry, looked up): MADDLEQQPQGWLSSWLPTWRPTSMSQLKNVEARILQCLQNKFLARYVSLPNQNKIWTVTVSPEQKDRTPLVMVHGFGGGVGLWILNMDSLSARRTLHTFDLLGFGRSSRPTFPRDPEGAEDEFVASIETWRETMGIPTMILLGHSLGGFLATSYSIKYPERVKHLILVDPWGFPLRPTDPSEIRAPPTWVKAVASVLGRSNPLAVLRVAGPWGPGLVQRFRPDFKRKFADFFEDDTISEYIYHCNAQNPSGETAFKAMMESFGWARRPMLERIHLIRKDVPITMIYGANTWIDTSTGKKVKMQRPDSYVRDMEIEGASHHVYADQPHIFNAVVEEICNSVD

As to `CN1OC[C@@H]2CN(S(=O)(=O)c3cccc(C(F)(F)F)c3)[C@H](c3ccc(-c4cc5ccccc5o4)cc3)C[C@@H]21`, the inhibition was 3.18% (inactive) in [1], 46.3% (inactive) in [2], -5.07% (inactive) in assay [3] and 0.77% (inactive) in assay [4].

Regarding `CCOc1ccc(-n2c(O)c(/C=N/Nc3nnc(C)c(=O)[nH]3)c3ccccc3c2=O)cc1`, the inhibition in assay [5] was -21.4% (inactive); in [6], 26% (active).

With `Cc1ccc(-c2nc(CSCC(=O)NC3CCN(Cc4ccccc4)CC3)c(C)o2)cc1`, the inhibition was 11% (inactive) in assay [1], 33.9% (inactive) in [2], 0.41% (inactive) in assay [3] and 22.5% (inactive) in assay [4].

Take `Cc1ccc(O)c(/C=N/NC(=O)COc2ccc3c(C)cc(=O)oc3c2)c1`: the inhibition in [5] was -10.9% (inactive); in assay [6], 46.1% (active).

For the molecule `COc1cc(C(=O)NCC2(c3ccccc3)CCCC2)ccc1OC(C)C`, the inhibition in assay [5] is 1.07% (inactive); in assay [6] it was 2.19% (inactive).

Turning to `CCOCC(=O)NCc1ccc2c(c1)cc(C)n2C`, the inhibition in assay [5] was 6.46% (inactive); in [6] it was 6.18% (inactive).

For the molecule `CCC(=O)NC(=S)Nc1ccc(NC(=O)c2ccco2)c(Cl)c1`, the inhibition in assay [5] is 3.69% (inactive); in assay [6] it was 13.4% (inactive).

Consider `O=C(N/N=C/c1ccco1)c1ccc(C(=O)N/N=C/c2ccco2)o1`, for which the inhibition in assay [5] was -19.7% (inactive); in assay [6], 28.2% (active).

For the molecule `O=C(c1c(F)cccc1F)N1CCN(S(=O)(=O)c2ccc3c(c2)OCCO3)CC1`, the inhibition in assay [1] was -6.59% (inactive); in assay [2] it was 23.6% (inactive); in assay [3], -10.6% (inactive); in assay [4], 23.4% (inactive).

For the molecule `COc1ccc(NS(=O)(=O)c2cc(NC(=O)/C=C/c3cc(OC)c(OC)c(OC)c3)ccc2N2CCCCC2)cc1`, the values for the inhibition in [5] and in assay [6] were 11% (inactive) and 29.4% (active), respectively.

Take `COc1ccc(/C=C2/SC(=O)N(CCCCCC(=O)Nc3ccccc3C(=O)O)C2=S)cc1`: the inhibition in assay [1] is 53.8% (active); in [2], 63.9% (active); in [3], 29.6% (active); in [4] it was 17.7% (inactive).

In the case of `Cc1cc(C(=O)CCC(=O)NNC(=O)c2ccccc2O)c(C)s1`, the inhibition in [5] is -14.4% (inactive); in assay [6] it was 11.4% (inactive).

Take `CN(C)CCNC(=O)C(C(=O)c1ccccc1)n1ccccc1=O` (centres undefined): the figures for the inhibition in [5] and in assay [6] were -0.25% (inactive) and 2.79% (inactive), respectively.

For the molecule `Cc1ncc(CO)c(/C=N/NC(=O)c2cccc(S(=O)(=O)N3CCCC3)c2)c1O`, the values for the inhibition in assay [5] and in assay [6] were -12.6% (inactive) and 15.4% (inactive), respectively.

Consider `COCCCNC(=S)NNC(=O)C(O)(c1ccccc1)c1ccccc1`, for which the figures for the inhibition in assay [5] and in assay [6] were -0.41% (inactive) and 16.3% (inactive), respectively.

In the case of `CN1CCN(/N=C/c2ccc(C#N)cc2)CC1`, the figures for the inhibition in assay [5] and in assay [6] were 1.63% (inactive) and 2.78% (inactive), respectively.

For `Cc1ccc2nc(-c3ccc(Br)cc3)cn2c1`, the inhibition in assay [1] was 9.32% (inactive); in [2], 78.4% (active); in [3], -12.3% (inactive); in assay [4], 19.1% (inactive).

For `COc1ccc(CC(=O)N/N=C/c2cc([N+](=O)[O-])cc(Br)c2O)cc1`, the inhibition in assay [5] was -11.9% (inactive); in assay [6] it was 40% (active).

As to `CC[C@@H](C)[C@H](NC(=O)CCc1c(C)c2cc3c4c(oc3c(C)c2oc1=O)CCCC4)C(=O)O`, the inhibition was 40.8% (active) in assay [1], 59.5% (active) in [2], 22.3% (active) in assay [3] and 24.8% (inactive) in assay [4].

For the molecule `CN(C)S(=O)(=O)c1cccc(NC(=O)COC(=O)C2(c3ccccc3F)CCCC2)c1`, the inhibition in assay [7] was 17.7% (inactive); in assay [8], 15.1% (inactive); in [1], -4.31% (inactive); in [2], 0.58% (inactive).

As to `O=C(N/N=C/c1cc([N+](=O)[O-])ccc1O)/C(=C\c1cccs1)NC(=O)c1ccccc1`, the inhibition is -11.3% (inactive) in [5] and 35% (active) in [6].

On to `O=C1C(Cc2ccc(O)cc2)NC(=S)N1Cc1ccccc1` (centres undefined), for which the inhibition was -2.95% (inactive) in assay [5] and -0.37% (inactive) in assay [6].

For `O=c1c2ccccc2c(-c2ccccc2)nn1-c1ccccn1`, the values for the inhibition in assay [5] and in assay [6] were -1.19% (inactive) and -0.97% (inactive), respectively.

Take `Cc1ccc(-c2nn(-c3ccccc3)cc2/C=C/C(=O)Nc2cccc(S(N)(=O)=O)c2)cc1`: the inhibition in assay [5] is 26.6% (active); in assay [6], 48.1% (active).

Turning to `O=S(=O)(O)c1cc2onnc2c2ccccc12`, the inhibition was 11% (inactive) in assay [5] and 4.6% (inactive) in [6].

As for `Cc1cc2nc3c(=O)[nH]c(=O)nc-3n(C[C@H](O)[C@H](O)[C@H](O)CO)c2cc1C`, the inhibition in [5] was 50.4% (active); in assay [6] it was 33.3% (active).

As for `COc1ccc(OC)c(NC(=O)c2cc(-c3cc(F)ccc3OCC3CCCO3)n[nH]2)c1` (centres undefined), the inhibition in assay [1] is 1.64% (inactive); in [2] it was -1.6% (inactive); in [3], 3.7% (inactive); in assay [4] it was -6.7% (inactive).

Consider `COc1ccccc1C(=O)NNC(=O)CCN1C(=O)/C(=C\c2ccccc2)SC1=S`, for which the inhibition was -8.51% (inactive) in assay [5] and 9.19% (inactive) in assay [6].

For the molecule `O=S1(=O)c2c(cccc2N2CCCC2)O[C@H](COCc2ccccc2)CN1C1CC1`, the inhibition is -4.17% (inactive) in [5] and 1.77% (inactive) in assay [6].

As to `C/C=C/C=C/C(=O)O`, the inhibition in assay [5] was 3.35% (inactive); in assay [6], 6.03% (inactive).

Turning to `COc1ccc(Br)cc1C(=O)NC(=S)Nc1cc(-c2nc3ccccc3[nH]2)ccc1C`, the inhibition is 17.9% (inactive) in assay [5] and 34.4% (active) in assay [6].

Turning to `C=CCn1c(=O)c(C(=O)Nc2ncccc2O)c(O)c2ccccc21`, the inhibition in assay [5] was -7.93% (inactive); in assay [6] it was 16.6% (inactive).

Take `Cc1ccc(NC(=O)C2CC(=O)N(c3ccc4c(c3)OCCO4)C2)cc1S(=O)(=O)N1CCCCCC1` (centres undefined): the inhibition in assay [3] is -2.18% (inactive); in assay [4] it was 14.1% (inactive).

Take `CCN(CC)P(=O)(C(NC(=O)OC)C(F)(F)C(F)(F)C(F)(F)C(F)F)N(CC)CC` (centres undefined): the inhibition in assay [3] was 7.83% (inactive); in assay [4], 14.8% (inactive).

As for `CCCCn1c(SCc2ncc(-c3ccccc3)o2)nc2cc(S(N)(=O)=O)ccc21`, the inhibition is 6.53% (inactive) in assay [3] and 14.4% (inactive) in assay [4].

Regarding `COc1ccc(OC)c(CNC(=O)Cn2nc(C)c3c(C)n(-c4ccc(C)cc4)nc3c2=O)c1`, the inhibition in [3] was -4.78% (inactive); in assay [4], 51.1% (active).

As to `CCCCCCSc1ccc(-c2nc3ccc(Cl)cn3c2NCc2ccccc2)cc1`, the inhibition in assay [9] was 5.45% (inactive).

With `NS(=O)(=O)c1ccc(CCNC(=O)c2ccc(Cl)c(S(=O)(=O)N3CCCCCC3)c2)cc1`, the inhibition in assay [3] was 5.82% (inactive); in assay [4] it was 39.1% (active).

`CCC(=O)Nc1ccc(C(=O)CSc2nnc(CNc3ccc(Cl)cc3)o2)cc1OC`: the inhibition in [3] was -6.4% (inactive); in [4] it was 17.3% (inactive).

On to `N#CC(C#N)=CN=c1ccn(Cc2ccc(Cl)cc2Cl)cc1`, for which the inhibition in [3] was -2.5% (inactive); in assay [4] it was 9.12% (inactive).

`Cc1ccc(-n2nc3c(=O)n(C(C)C(=O)NCc4ccc5c(c4)OCO5)nc(C)c3c2C)cc1` (centres undefined): the inhibition in [3] is -6.28% (inactive); in assay [4], 11.8% (inactive).

On to `COc1ccc(NC(=O)C2Cc3c(-c4cccc(NC(C)=O)c4)ccnc3O2)cc1OC` (centres undefined), for which the inhibition in [3] is -1.35% (inactive); in [4] it was 14.6% (inactive).

As for `COc1ccc(/C(=N\O)c2nccc3cc(OC)c(OC)cc23)cc1OC`, the inhibition in [5] is -7.63% (inactive); in [6], 15.5% (inactive).

As for `Cc1ccc(OCC(=O)Nc2ccc(N3CCN(C(=O)c4ccco4)CC3)cc2)c(C)c1`, the inhibition in assay [3] is 4.51% (inactive); in assay [4], 24.3% (inactive).

On to `CCOC(=O)N1CCN(C(=O)C[C@@H]2C(=O)N(CCc3ccc(Cl)cc3)C3=CCCC[C@]32C(=O)OCC)CC1`, for which the inhibition was -8.45% (inactive) in assay [3] and 9.27% (inactive) in assay [4].

Regarding `COc1ccc(C(=O)NC(=S)NNC(=O)CCc2ccccc2)cc1`, the inhibition was 4.22% (inactive) in [5] and 13% (inactive) in [6].

Regarding `O=[N+]([O-])c1cc(Br)c(O)c(/C=N/Nc2nc3ccccc3s2)c1`, the inhibition in assay [9] is 69.5% (active).

For the molecule `NS(=O)(=O)c1ccc(CCNc2nc(C(F)(F)F)nc3ccccc23)cc1`, the results for the inhibition in [3] and in assay [4] were -10.4% (inactive) and 0.16% (inactive), respectively.

For `CN(c1cccc(NC(=O)c2ccc(CN3CCc4ccccc4C3)cc2)c1)S(C)(=O)=O`, the inhibition was 4.04% (inactive) in [3] and 41.2% (active) in assay [4].

With `Cc1nc(C(=O)NCc2ccccc2)sc1C1(C)CC(c2cccnc2)=NO1` (centres undefined), the inhibition in assay [3] is -2.73% (inactive); in assay [4], 6.06% (inactive).
